# Experimental data from ChEMBL document CHEMBL1165943, “Design and synthesis of new anticancer pyrimidines with multiple-kinase inhibitory effect” (Bioorg Med Chem, 2010).
# Calls of active or inactive are those of the source. The rule behind the calls is not given here.
# Assays:
# 786-0 [1] = assay: Growth inhibition of human 786-0 cells after 48 hrs by sulforhodamine B assay; assay type: functional, cell-based; settings: 786-0, 48 h
# Outline: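 Five-dose SRB assay. Cells in RPMI 1640 with 5% FBS and 2 mM L-glutamine were seeded at 5,000–40,000 cells/well, with a TCA-fixed time-zero plate (Tz) taken at 24 h. Compound stocks were in DMSO, serially diluted 10-fold or ½-log to five concentrations, and incubated 48 h at 37 °C. Plates were stained with SRB and read at 515 nm. IC₅₀ was taken where [(Ti−Tz)/(C−Tz)]×100 = 50.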
# SK-MEL-5 [2] = assay: Cytotoxicity against human SK-MEL-5 cells assessed as cell growth at 1 uM after 48 hrs by sulforhodamine B assay; assay type: functional; settings: SK-MEL-5, 48 h, read-out: Activity
# NCI/ADR-RES = assay: Cytotoxicity against human NCI/ADR-RES cells assessed as cell growth at 0.01 uM after 48 hrs by sulforhodamine B assay; assay type: functional; settings: read-out: Activity
# SK-MEL-5 [3] = assay: Cytotoxicity against human SK-MEL-5 cells assessed as cell growth at 0.01 uM after 48 hrs by sulforhodamine B assay; assay type: functional; settings: SK-MEL-5, 48 h, read-out: Activity
# TK-10 = assay: Cytotoxicity against human TK10 cells assessed as cell growth at 0.001 uM after 48 hrs by sulforhodamine B assay; assay type: functional; settings: TK-10, 48 h, read-out: Activity
# ACHN = assay: Cytotoxicity against human ACHN cells assessed as cell growth at 100 nM after 48 hrs by sulforhodamine B assay; assay type: functional; settings: read-out: Activity
# Outline: (§1)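 Cells grown in RPMI 1640 with 5% FBS and 2 mM L-glutamine, seeded at 5,000–40,000 cells/well by doubling time. Time-zero plates TCA-fixed after 24 h. Five concentrations (10-fold or half-log dilutions from DMSO stock) added; 48 h at 37 °C, 5% CO2. Cold TCA fixation (final 10%, 60 min, 4 °C), 0.4% SRB stain, dye solubilized in 10 mM trizma base, A515.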
# SF-295 [4] = assay: Cytotoxicity against human SF295 cells assessed as cell growth at 0.001 uM after 48 hrs by sulforhodamine B assay; assay type: functional; settings: SF-295, 48 h, read-out: Activity
# K562 = assay: Cytotoxicity against human K562 cells assessed as cell growth at 100 nM after 48 hrs by sulforhodamine B assay; assay type: functional; settings: K562, 48 h, read-out: Activity
# HOP-62 = assay: Cytotoxicity against human HOP62 cells assessed as cell growth at 0.001 uM after 48 hrs by sulforhodamine B assay; assay type: functional; settings: HOP-62, 48 h, read-out: Activity
# COLO 205 = assay: Cytotoxicity against human COLO205 cells assessed as cell growth at 1 uM after 48 hrs by sulforhodamine B assay; assay type: functional; settings: COLO 205, 48 h, read-out: Activity; outline: as §1
# HCC 2998 = assay: Cytotoxicity against human HCC2998 cells assessed as cell growth at 100 nM after 48 hrs by sulforhodamine B assay; assay type: functional; settings: HCC 2998, 48 h, read-out: Activity
# BT-549 = assay: Cytotoxicity against human BT549 cells assessed as cell growth at 1 uM after 48 hrs by sulforhodamine B assay; assay type: functional; settings: BT-549, 48 h, read-out: Activity; outline: as §1
# SF-268 [5] = assay: Cytotoxicity against human SF268 cells assessed as cell growth at 0.01 uM after 48 hrs by sulforhodamine B assay; assay type: functional; settings: SF-268, 48 h, read-out: Activity
# Malme-3M [6] = assay: Cytotoxicity against human MALME-3M cells assessed as cell growth at 1 uM after 48 hrs by sulforhodamine B assay; assay type: functional; settings: read-out: Activity
# NCI-H322M [7] = assay: Cytotoxicity against human NCI-H322M cells assessed as cell growth at 100 nM after 48 hrs by sulforhodamine B assay; assay type: functional; settings: read-out: Activity
# PC-3 = assay: Growth inhibition of human PC3 cells after 48 hrs by sulforhodamine B assay; assay type: functional, cell-based
# SK-MEL-28 = assay: Cytotoxicity against human SK-MEL-28 cells assessed as cell growth at 1 uM after 48 hrs by sulforhodamine B assay; assay type: functional; settings: SK-MEL-28, 48 h, read-out: Activity
# SF-295 [8] = assay: Cytotoxicity against human SF295 cells assessed as cell growth at 100 nM after 48 hrs by sulforhodamine B assay; assay type: functional; settings: SF-295, 48 h, read-out: Activity
# SF-268 [9] = assay: Cytotoxicity against human SF268 cells assessed as cell growth at 100 nM after 48 hrs by sulforhodamine B assay; assay type: functional; settings: SF-268, 48 h, read-out: Activity
# HOP-92 = assay: Cytotoxicity against human HOP92 cells assessed as cell growth at 10 uM after 48 hrs by sulforhodamine B assay; assay type: functional; settings: HOP-92, 48 h, read-out: Activity
# [10] = Cytotoxicity against human RPMI8266 cells assessed as cell growth at 0.001 uM after 48 hrs by sulforhodamine B assay; assay type: functional; settings: read-out: Activity
# Malme-3M [11] = assay: Growth inhibition of human MALME-3M cells after 48 hrs by sulforhodamine B assay; assay type: functional, cell-based
# Outline: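 Cells grown in RPMI 1640 with 5% FBS and 2 mM L-glutamine, seeded at 5,000–40,000 cells/well according to doubling time. After 24 h, time-zero plates are TCA-fixed. Five concentrations (10-fold or ½log dilutions, DMSO stocks) are applied for 48 h at 37 °C, 5% CO₂. Cells are TCA-fixed, SRB-stained and read at 515 nm. IC₅₀ is taken from [(Ti−Tz)/(C−Tz)]×100 = 50.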
# SN12C = assay: Cytotoxicity against human SN12C cells assessed as cell growth at 10 uM after 48 hrs by sulforhodamine B assay; assay type: functional; settings: read-out: Activity
# SR = assay: Cytotoxicity against human SR cells assessed as cell growth at 1 uM after 48 hrs by sulforhodamine B assay; assay type: functional; settings: read-out: Activity
# HT-29 = assay: Cytotoxicity against human HT-29 cells assessed as cell growth at 10 uM after 48 hrs by sulforhodamine B assay; assay type: functional; settings: HT-29, 48 h, read-out: Activity
# SK-OV-3 = assay: Cytotoxicity against human SKOV3 cells assessed as cell growth at 0.001 uM after 48 hrs by sulforhodamine B assay; assay type: functional; settings: SK-OV-3, 48 h, read-out: Activity
# NCI-H322M [12] = assay: Cytotoxicity against human NCI-H322M cells assessed as cell growth at 0.001 uM after 48 hrs by sulforhodamine B assay; assay type: functional; settings: read-out: Activity
# SK-MEL-5 [13] = assay: Cytotoxicity against human SK-MEL-5 cells assessed as cell growth at 0.001 uM after 48 hrs by sulforhodamine B assay; assay type: functional; settings: SK-MEL-5, 48 h, read-out: Activity
# 786-0 [14] = assay: Cytotoxicity against human 786-0 cells assessed as cell growth at 0.01 uM after 48 hrs by sulforhodamine B assay; assay type: functional; settings: 786-0, 48 h, read-out: Activity; outline: as §1
# RXF 393 = assay: Cytotoxicity against human RXF393 cells assessed as cell growth at 1 uM after 48 hrs by sulforhodamine B assay; assay type: functional; settings: RXF 393, 48 h, read-out: Activity
# [15] = molecular target: Tyrosine-protein kinase Fyn (Homo sapiens) (UniProt P06241); assay: Inhibition of FYN at 10 uM by HotSpot assay
# Chain of Tyrosine-protein kinase Fyn (Homo sapiens) (P06241 2-537 limits assumed): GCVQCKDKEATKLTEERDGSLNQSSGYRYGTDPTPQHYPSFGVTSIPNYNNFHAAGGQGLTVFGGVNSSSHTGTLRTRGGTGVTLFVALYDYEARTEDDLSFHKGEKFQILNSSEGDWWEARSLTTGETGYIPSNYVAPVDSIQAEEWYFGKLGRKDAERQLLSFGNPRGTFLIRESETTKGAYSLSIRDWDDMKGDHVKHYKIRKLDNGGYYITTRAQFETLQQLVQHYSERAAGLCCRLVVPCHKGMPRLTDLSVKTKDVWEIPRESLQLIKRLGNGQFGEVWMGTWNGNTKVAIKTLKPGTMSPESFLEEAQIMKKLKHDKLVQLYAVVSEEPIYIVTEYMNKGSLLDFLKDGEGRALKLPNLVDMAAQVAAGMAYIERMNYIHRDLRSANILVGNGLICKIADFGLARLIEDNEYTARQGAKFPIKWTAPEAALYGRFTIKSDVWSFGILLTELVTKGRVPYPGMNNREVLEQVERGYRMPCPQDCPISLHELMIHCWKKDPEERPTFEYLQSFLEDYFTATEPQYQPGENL
# [16] = Inhibition of PKA at 10 uM by HotSpot assay
SMILES,GI50 (786-0 [1]),IC50 (786-0 [1]),LC50 (50% lethal concentration) (786-0 [1]),TGI (786-0 [1]),growth at 1 µM (SK-MEL-5 [2]),growth at 0.01 µM (NCI/ADR-RES),growth at 0.01 µM (SK-MEL-5 [3]),growth at 0.001 µM (TK-10),growth at 0.1 µM (ACHN),growth at 0.001 µM (SF-295 [4]),growth at 0.1 µM (K562),growth at 1 µM (COLO 205),growth at 1 µM (BT-549),growth at 0.01 µM (SF-268 [5]),growth at 1 µM (Malme-3M [6]),growth at 0.1 µM (NCI-H322M [7]),growth at 0.1 µM (SF-295 [8]),growth at 0.1 µM (SF-268 [9]),"TGI (Malme-3M [11]; Homo sapiens, Malme-3M, 48 h)",growth at 10 µM (HT-29),further results
CC(=O)c1ccccc1-c1ccc(-c2ccnc(NC(=O)Nc3cc(N4CCOCC4)cc(C(F)(F)F)c3)n2)cn1,9.42 µM,13 µM,> 100 µM,> 100 µM,33%,98%,99%,103%,91%,93%,69%,106%,21%,90%,24%,99%,88%,90%,> 100 µM,91%,"growth at 0.001 µM (HOP-62): 103%; growth at 0.1 µM (HCC 2998): 117%; GI50 (PC-3; Homo sapiens, PC-3, 48 h): > 100 µM; IC50 (PC-3; pc-3): Not Active; growth at 1 µM (SK-MEL-28): 4%; growth at 10 µM (HOP-92): 20%; growth at 0.001 µM [10]: 101%; CC50 (Malme-3M [11]; Homo sapiens, Malme-3M, 48 h, read-out: LC50 (the source's name)): > 100 µM; IC50 (Malme-3M [11]; malme-3m): Not Active; growth at 10 µM (SN12C): 79%; growth at 1 µM (SR): 78%; growth at 0.001 µM (SK-OV-3): 111%; growth at 0.001 µM (NCI-H322M [12]): 101%; growth at 0.001 µM (SK-MEL-5 [13]): 99%; growth at 0.01 µM (786-0 [14]): 100%; growth at 1 µM (RXF 393): -52%"
CC(=O)Nc1cccc(-c2ccc(-c3ccnc(NC(=O)Nc4cc(C(F)(F)F)cc(C(F)(F)F)c4)n3)cn2)c1.Cl,3.66 µM,3.66 µM,39.9 µM,15.9 µM,100%,94%,91%,103%,93%,98%,69%,52%,43%,95%,-50%,69%,57%,93%,4.48 µM,-64%,"inhibition [15]: 50%; LC50 (Malme-3M [11]): inactive; GI50 (Malme-3M [11]; Homo sapiens, Malme-3M, 48 h): 2.01 µM; IC50 (Malme-3M [11]; Homo sapiens, Malme-3M, 48 h, read-out: IC50): 2.01 µM; growth at 0.001 µM (SK-OV-3): 103%; growth at 0.001 µM (NCI-H322M [12]): 91%; growth at 0.001 µM (SK-MEL-5 [13]): 96%; growth at 0.01 µM (786-0 [14]): 98%; inhibition [16]: < 50%"
